According to paper PMC9257745 (Molecular Pharmaceutics, 2022):
Bridge positions count the residues as written; N and C are the ends.

Columns and labels:
trypsin = assay: Tryptic digestion assay; assay type: in vitro ADME; settings: pH 8
How it was run: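 Peptide at 150 μM incubated with trypsin (substrate:enzyme 5000:1) at 37 °C in 100 mM Tris–HCl, pH 8.0. Aliquots taken at intervals and quenched with 1 M HCl. Remaining peptide measured by RP-HPLC and plotted as natural log against time, n = 3.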

[1] = molecular target: albumin of cynomolgus monkey (Macaca fascicularis, UniProt A2V9Z4); assay type: binding; settings: yeast-displayed peptide, biotinylated SA, streptavidin-APC, flow cytometer
How it was run: (§1)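 Yeast grown in SDCAA at 30 °C for 16 h, then in SG/RCAA at 20 °C for 24 h to display the peptide. Cells labelled 1 h with mouse anti-FLAG and biotinylated albumin, washed in PBST, then stained 1 h with Alexa-488 goat anti-mouse IgG (display) and streptavidin-APC (albumin binding). Fluorescence read by flow cytometry.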

mouse SA (MSA) = mouse SA (MSA) (Mus musculus, UniProt P07724); assay: FACS binding specificity of peptide-displayed yeast cells, mouse albumin; settings: biotinylated SA, streptavidin-APC, flow cytometer
How it was run: as §1

albumin of rat = albumin of rat (Rattus norvegicus, UniProt P02770); assay: FACS binding specificity of peptide-displayed yeast cells, rat albumin; settings: biotinylated SA, streptavidin-APC, flow cytometer
How it was run: as §1

human SA (HSA) = human SA (HSA) (Homo sapiens, UniProt P02768); assay: FACS binding specificity of peptide-displayed yeast cells, human albumin; settings: biotinylated SA, streptavidin-APC, flow cytometer
How it was run: as §1

fatty acid-free HSA = fatty acid-free HSA (Homo sapiens, UniProt P02768); assay: SPR binding to immobilized HSA; settings: fatty acid-free HSA immobilized on CM5 sensor chip
healthy ddy mice = assay: Hypoglycemic effect, blood glucose after subcutaneous administration to mice; assay type: in vivo, mouse; settings: 38 μg/kg insulin, 16 h-fasted healthy male ddy mice, mean ± S.E of 4–7 experiments

albumin of rat, sequence (P02770 25-608): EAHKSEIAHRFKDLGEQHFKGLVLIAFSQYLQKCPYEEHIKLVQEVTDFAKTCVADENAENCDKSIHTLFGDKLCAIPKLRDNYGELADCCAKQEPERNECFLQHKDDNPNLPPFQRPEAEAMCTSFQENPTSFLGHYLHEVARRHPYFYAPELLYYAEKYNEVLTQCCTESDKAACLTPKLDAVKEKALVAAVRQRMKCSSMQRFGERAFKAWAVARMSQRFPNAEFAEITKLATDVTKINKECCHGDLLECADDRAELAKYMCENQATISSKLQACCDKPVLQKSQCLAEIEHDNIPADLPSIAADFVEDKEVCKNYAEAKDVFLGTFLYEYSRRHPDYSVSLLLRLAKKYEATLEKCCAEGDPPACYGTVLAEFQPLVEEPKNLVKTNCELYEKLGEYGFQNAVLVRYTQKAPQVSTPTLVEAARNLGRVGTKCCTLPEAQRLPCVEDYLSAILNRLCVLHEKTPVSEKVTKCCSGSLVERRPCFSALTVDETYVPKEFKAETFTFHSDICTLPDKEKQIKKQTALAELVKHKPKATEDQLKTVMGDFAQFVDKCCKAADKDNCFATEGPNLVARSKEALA
mouse SA (MSA), sequence (P07724 25-608): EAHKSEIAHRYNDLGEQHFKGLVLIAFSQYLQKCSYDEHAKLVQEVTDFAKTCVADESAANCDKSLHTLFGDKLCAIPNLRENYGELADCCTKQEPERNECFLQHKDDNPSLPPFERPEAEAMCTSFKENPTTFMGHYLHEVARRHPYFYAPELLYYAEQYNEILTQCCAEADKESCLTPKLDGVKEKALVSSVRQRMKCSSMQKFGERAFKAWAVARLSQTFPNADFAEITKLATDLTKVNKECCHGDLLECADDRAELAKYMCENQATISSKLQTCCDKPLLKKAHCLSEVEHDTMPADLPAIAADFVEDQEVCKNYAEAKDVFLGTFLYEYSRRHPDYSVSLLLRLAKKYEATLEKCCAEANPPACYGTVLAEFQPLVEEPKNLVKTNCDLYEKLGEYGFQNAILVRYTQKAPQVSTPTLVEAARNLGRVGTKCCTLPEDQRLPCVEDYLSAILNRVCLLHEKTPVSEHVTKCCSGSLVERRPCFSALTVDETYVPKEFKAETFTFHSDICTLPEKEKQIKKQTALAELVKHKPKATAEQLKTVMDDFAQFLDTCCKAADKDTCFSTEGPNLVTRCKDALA
albumin of cynomolgus monkey, sequence (A2V9Z4 25-608): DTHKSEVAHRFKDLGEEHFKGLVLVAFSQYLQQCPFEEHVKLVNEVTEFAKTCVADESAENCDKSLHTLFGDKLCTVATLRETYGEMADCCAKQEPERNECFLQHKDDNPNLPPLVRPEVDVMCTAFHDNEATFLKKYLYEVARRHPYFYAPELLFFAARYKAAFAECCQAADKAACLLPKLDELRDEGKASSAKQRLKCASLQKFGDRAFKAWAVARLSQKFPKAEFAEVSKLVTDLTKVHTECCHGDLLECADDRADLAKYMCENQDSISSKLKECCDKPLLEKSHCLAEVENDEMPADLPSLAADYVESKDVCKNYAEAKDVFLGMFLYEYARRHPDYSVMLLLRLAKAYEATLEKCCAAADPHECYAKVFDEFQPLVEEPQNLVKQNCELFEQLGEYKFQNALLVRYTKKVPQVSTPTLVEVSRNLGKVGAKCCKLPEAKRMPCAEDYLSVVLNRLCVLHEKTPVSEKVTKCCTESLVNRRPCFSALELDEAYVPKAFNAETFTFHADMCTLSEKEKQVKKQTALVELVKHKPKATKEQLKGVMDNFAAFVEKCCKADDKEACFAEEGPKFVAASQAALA

## Ac-CAAELAALEAELAALEGVNFGVVLFRGELAALKAKLAALKAYC-NH2 (disulfide 1-43; N-terminus assumed) [AY-VE]
trypsin
  half-life at 150 μM: 190 ± 10 min
[1]
  Binding of yeast clone to albumin of cynomolgus monkey (FACS): no affinity
Mouse SA (MSA)
  Binding of yeast clone to albumin of mouse (FACS): affinity
Albumin of rat
  Binding of yeast clone to albumin of rat (FACS): no affinity
Human SA (HSA)
  Binding of yeast clone to albumin of human (FACS): affinity
Fatty acid-free HSA
  Kd: 0.065 ± 0.039 µM

## Ac-ELAALEAELAALEGVNFGVVLFRGELAALKAKLAALKAY-NH2 (N-terminus assumed) [AY-VE-dS]
trypsin
  half-life at 150 μM: 56 ± 1 min

## Ac-GVNFGVVLFRGELAALKAKLAALKAY-NH2 (N-terminus assumed) [AY-VE-dN]
trypsin
  half-life at 150 μM: 6.3 ± 0.4 min

## insulin: Recombinant human insulin
Healthy ddy mice
  Time of peak of hypoglycemic effect after administration: 1 h
